Source: ChEMBL document CHEMBL1914459 (Bioorg Med Chem Lett, 2011)
Calls of active or inactive are those of the source. The calls are words filed in the database; no cut-off is given here.

How the values were obtained:
Cytochrome P450 2C9 = Cytochrome P450 2C9 (Homo sapiens, UniProt P11712); assay: Inhibition of CYP2C9; type: ADME
[1] = biological target: T1, Prostaglandin D2 receptor 2 (Homo sapiens, UniProt Q9Y5Y4); assay: Displacement of [3H]PGD2 from human CRTH2 receptor
T1 sequence (Q9Y5Y4 whole entry): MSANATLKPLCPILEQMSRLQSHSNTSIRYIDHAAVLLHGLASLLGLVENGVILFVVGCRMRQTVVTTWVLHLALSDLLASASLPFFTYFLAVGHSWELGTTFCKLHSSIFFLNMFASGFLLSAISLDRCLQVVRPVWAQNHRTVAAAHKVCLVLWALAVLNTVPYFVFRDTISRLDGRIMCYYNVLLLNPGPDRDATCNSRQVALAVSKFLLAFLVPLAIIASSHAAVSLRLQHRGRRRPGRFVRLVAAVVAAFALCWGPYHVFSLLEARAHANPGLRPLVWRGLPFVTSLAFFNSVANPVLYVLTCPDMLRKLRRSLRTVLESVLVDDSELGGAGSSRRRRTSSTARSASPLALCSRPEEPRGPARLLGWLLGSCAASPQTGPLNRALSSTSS
How it was run: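 Radioligand binding with ³H-PGD₂ as the labelled ligand; IC₅₀ reported as mean of n >2 measurements.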

Cytochrome P450 1A2 = biological target: T2, Cytochrome P450 1A2 (Homo sapiens, UniProt P05177); assay: Inhibition of CYP1A2; type: ADME
T2 sequence (P05177 whole entry): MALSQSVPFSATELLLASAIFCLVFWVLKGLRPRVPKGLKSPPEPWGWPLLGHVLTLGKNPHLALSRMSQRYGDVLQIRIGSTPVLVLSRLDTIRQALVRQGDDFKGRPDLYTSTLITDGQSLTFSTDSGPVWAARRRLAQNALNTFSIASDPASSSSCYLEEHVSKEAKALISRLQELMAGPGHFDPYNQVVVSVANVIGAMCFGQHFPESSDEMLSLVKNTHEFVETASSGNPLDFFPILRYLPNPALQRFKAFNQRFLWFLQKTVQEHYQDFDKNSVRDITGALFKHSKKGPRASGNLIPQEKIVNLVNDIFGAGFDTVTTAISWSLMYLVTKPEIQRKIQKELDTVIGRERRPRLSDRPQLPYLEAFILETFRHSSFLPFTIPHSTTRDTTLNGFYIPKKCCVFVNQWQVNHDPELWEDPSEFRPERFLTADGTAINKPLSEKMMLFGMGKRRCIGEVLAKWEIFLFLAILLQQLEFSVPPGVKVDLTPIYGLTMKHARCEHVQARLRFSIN

Cytochrome P450 2D6 = Cytochrome P450 2D6 (Homo sapiens, UniProt P10635); assay: Inhibition of CYP2D6; type: ADME
Sequence of Cytochrome P450 2D6 (P10635 whole entry): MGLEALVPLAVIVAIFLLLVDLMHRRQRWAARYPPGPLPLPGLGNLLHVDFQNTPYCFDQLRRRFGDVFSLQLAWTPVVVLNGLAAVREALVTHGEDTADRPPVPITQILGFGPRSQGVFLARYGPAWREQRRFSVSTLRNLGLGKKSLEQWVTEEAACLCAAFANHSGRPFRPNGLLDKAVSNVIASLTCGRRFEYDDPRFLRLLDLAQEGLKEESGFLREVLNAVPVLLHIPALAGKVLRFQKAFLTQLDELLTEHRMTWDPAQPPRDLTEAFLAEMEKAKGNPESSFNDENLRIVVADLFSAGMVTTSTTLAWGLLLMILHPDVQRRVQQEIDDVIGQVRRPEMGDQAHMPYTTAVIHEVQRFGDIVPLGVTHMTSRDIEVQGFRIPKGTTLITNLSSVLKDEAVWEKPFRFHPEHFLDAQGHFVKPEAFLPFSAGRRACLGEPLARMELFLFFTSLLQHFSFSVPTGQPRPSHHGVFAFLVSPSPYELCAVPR

Cytochrome P450 3A4 = Cytochrome P450 3A4 (Homo sapiens, UniProt P08684); assay: Inhibition of CYP3A4; type: ADME
Sequence of Cytochrome P450 3A4 (P08684 whole entry): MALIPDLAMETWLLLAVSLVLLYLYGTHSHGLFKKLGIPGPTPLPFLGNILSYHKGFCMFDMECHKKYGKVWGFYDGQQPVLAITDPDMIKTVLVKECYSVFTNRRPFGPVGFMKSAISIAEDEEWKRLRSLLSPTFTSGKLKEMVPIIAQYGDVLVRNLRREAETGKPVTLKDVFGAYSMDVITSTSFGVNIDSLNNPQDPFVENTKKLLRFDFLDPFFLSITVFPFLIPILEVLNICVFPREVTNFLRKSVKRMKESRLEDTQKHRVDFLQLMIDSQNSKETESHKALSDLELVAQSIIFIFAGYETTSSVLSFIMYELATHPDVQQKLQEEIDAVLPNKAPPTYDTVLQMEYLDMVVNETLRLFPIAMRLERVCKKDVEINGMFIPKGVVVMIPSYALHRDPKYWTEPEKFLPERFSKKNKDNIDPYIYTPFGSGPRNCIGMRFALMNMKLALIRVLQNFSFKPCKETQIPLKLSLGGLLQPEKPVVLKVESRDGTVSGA

[2] = Volume of distribution at steady state in Sprague-Dawley rat at 1 mg/kg, iv; type: ADME, organism-based; set-up: dose 1 mg/kg, route intravenous; conditions: in vivo, read-out: Vdss
[3] = biological target: T3, Thromboxane A2 receptor (Homo sapiens) (UniProt P21731); assay: Antagonist activity at prostanoid TP receptor assessed as inhibition of arachidonic acid-induced platelet aggregation at >/= 1 uM; type: functional
T3 sequence (whole entry): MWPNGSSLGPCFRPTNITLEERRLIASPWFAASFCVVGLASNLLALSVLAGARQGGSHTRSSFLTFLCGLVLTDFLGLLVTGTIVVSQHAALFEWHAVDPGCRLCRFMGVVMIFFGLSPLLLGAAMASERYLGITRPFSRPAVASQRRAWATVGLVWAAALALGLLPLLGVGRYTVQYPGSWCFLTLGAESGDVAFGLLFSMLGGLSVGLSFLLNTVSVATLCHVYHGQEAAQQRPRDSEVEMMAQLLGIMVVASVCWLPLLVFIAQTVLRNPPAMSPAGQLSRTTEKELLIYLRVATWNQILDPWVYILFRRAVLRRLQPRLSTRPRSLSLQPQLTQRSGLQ

[4] = Lipophilicity, log D of the compound at pH 7.4; conditions: buffer
[5] = Intrinsic clearance in rat hepatocytes assessed as per 1 x 10^6 cells
[6] = Clearance in Sprague-Dawley rat at 1 mg/kg, iv; type: ADME, organism-based; set-up: dose 1 mg/kg, route intravenous; conditions: in vivo
[7] = Inhibition of human recombinant aldose reductase 2 after 15 mins by spectrophotometry analysis
[8] = biological target: T4, Prostaglandin D2 receptor (Homo sapiens) (UniProt Q13258); assay: Antagonist activity at prostanoid DP1 receptor; type: functional
T4 sequence (whole entry): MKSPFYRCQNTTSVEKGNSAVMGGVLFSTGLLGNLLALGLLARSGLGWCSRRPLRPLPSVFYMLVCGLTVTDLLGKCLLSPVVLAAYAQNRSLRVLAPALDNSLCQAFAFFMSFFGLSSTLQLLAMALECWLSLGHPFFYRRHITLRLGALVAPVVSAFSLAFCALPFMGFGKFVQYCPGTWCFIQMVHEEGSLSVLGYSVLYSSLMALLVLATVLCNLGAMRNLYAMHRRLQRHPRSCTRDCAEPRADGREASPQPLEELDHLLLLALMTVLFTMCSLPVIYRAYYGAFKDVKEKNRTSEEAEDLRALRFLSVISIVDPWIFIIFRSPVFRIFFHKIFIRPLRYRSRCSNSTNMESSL

[9] = Oral bioavailability in Sprague-Dawley rat at 4 mg/kg; type: ADME, organism-based; conditions: in vivo
[10] = biological target: T1, Prostaglandin D2 receptor 2; assay: Antagonist activity against human CRTh2 receptor in human eosinophils assessed as inhibition of DK-PGD2-induced CD11b expression; type: functional
[11] = biological target: Prostaglandin G/H synthase 1 (Homo sapiens) (UniProt P23219); assay: Inhibition of COX1 assessed as inhibition of arachidonic acid-induced platelet aggregation at >/= 1 uM
Sequence of Prostaglandin G/H synthase 1 (Homo sapiens) (P23219 whole entry): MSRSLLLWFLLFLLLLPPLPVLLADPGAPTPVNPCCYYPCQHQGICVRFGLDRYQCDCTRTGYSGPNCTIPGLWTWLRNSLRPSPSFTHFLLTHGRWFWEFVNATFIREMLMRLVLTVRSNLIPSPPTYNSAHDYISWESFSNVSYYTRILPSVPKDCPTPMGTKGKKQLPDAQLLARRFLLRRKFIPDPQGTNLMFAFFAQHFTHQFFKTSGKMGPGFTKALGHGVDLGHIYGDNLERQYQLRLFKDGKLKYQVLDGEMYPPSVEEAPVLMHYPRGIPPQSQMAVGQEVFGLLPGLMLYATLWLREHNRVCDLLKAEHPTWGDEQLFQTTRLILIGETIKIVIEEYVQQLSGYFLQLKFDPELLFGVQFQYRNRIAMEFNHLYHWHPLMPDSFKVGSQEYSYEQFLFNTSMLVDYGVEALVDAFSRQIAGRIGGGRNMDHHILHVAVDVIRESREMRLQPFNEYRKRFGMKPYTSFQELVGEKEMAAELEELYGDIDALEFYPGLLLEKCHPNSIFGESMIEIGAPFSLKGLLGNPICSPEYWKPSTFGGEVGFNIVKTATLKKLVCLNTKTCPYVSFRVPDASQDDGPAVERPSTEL

[12] = Half life in Sprague-Dawley rat at 1 mg/kg, iv; type: ADME, organism-based; set-up: dose 1 mg/kg, route intravenous; conditions: in vivo

Sequence of Cytochrome P450 2C9 (P11712 whole entry): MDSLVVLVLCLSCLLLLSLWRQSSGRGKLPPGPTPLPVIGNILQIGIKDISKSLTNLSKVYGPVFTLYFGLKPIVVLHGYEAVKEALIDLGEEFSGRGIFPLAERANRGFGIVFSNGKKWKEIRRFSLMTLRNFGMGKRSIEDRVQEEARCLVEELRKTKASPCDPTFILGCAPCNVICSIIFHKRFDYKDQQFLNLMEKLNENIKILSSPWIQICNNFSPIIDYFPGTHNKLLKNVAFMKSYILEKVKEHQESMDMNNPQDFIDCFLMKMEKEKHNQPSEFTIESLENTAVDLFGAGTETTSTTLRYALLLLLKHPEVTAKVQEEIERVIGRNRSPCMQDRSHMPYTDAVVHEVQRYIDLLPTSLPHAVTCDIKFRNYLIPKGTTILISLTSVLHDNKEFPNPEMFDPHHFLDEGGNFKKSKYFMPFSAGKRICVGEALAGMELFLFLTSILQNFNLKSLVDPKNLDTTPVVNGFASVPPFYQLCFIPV

- IC50 (Cytochrome P450 2C9): > 10 µM
- IC50 [1]: 4.3 nM
- IC50 (Cytochrome P450 1A2): > 10 µM
- IC50 (Cytochrome P450 2D6): > 10 µM
- IC50 (Cytochrome P450 3A4): > 10 µM
- Vd [2]: 0.5 L/kg
- inhibition [3]: inactive
- logD [4]: -0.2
- hepatocyte CLint [5]: 1 µL/min/1e6 cells
- clearance [6]: 4 mL/min/kg
- IC50 [7]: 2510 nM
- Activity [8]: inactive
- bioavailability [9]: 63%
- IC50 [10]: 10 nM
- inhibition [11]: inactive
- half-life [12]: 114 min
Structure (SMILES): CC(=O)Nc1cccc2c1c(Sc1ccc(Cl)cc1)c(C)n2CC(=O)O [AZD1981]
